Reference: ChEMBL document CHEMBL1129454, “HIV protease inhibitory bis-benzamide cyclic ureas: a quantitative structure-activity relationship analysis” (J Med Chem, 1996)
Active and inactive are the calls of the source. The rule behind the calls is not given here.

Tests used:
[1] = molecular target: T1, Human immunodeficiency virus type 1 protease (Human immunodeficiency virus 1, UniProt Q72874); test: Binding affinity was evaluated on HIV Protease enzyme; not active
Outline: (§1)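 Cleavage products were separated by anion-exchange HPLC and the product quantified by fluorescence. Each compound was assayed at least twice and the mean reported; assay SD <±40%.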

[2] = molecular target: T1, Human immunodeficiency virus type 1 protease; test: Binding affinity was evaluated with recombinant single chain dimeric HIV protease enzyme with a fluorescent substrate; not active; outline: as §1
T-cell = test: The concentration of the antiviral compound required to inhibit HIV RNA synthesis by 90%. viral RNA was quantified by sandwich hybridization assay; not active; assay type: functional, cell-based
Outline: (§2)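 Susceptible T-cell lines grown in individual microtiter wells were infected with HIV. Cell-associated viral RNA was measured by RNA hybridization 3 days after infection. […] Assay SD was <±37%. Cytotoxicity was scored separately by tetrazolium dye metabolism, because RNA assay results are valid only at non-cytotoxic doses.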

[3] = molecular target: T1, Human immunodeficiency virus type 1 protease; test: Binding affinity for HIV-1 protease; outline: as §1
[4] = molecular target: T1, Human immunodeficiency virus type 1 protease; test: Inhibitory activity against HIV-1 protease; outline: as §1
[5] = tested on: Human immunodeficiency virus 1; test: The concentration required to inhibit HIV-1 RNA synthesis by 90%. Viral RNA quantified by a sandwich hybridization assay; assay type: functional; outline: as §2

Row | SMILES | Ki [1] | Ki [2] | IC90 (T-cell) | Ki [3] [nM] | Ki [4] [nM] | IC90 ([5]; Human immunodeficiency virus 1) [nM] | IC90 [5] [nM]
1 | CC1(C)O[C@@H]2[C@@H](O1)[C@@H](Cc1ccccc1)N(Cc1cccc(C#N)c1)C(=O)N(Cc1cccc(C#N)c1)[C@@H]2Cc1ccccc1 | Not Active | Not Active | inactive |  |  |  | 
2 | CC1(C)O[C@@H]2[C@@H](O1)[C@@H](Cc1ccccc1)N(Cc1cccc(C(=O)O)c1)C(=O)N(Cc1cccc(C(=O)O)c1)[C@@H]2Cc1ccccc1 | Not Active | Not Active | inactive |  |  |  | 
3 | Cc1cccc(NC(=O)c2cccc(CN3C(=O)N(Cc4cccc(C(=O)Nc5cccc(C)n5)c4)[C@H](Cc4ccccc4)[C@H](O)[C@@H](O)[C@H]3Cc3ccccc3)c2)n1 |  |  |  | 0.02 | 0.02 | 3.2 | 
4 | COC(=O)c1cccc(CN2C(=O)N(Cc3cccc(C(=O)OC)c3)[C@H](Cc3ccccc3)[C@@H]3OC(C)(C)O[C@H]3[C@H]2Cc2ccccc2)c1 | Not Active | Not Active | inactive |  |  |  | 
5 | O=C(Nc1ccc(Cl)cn1)c1cccc(CN2C(=O)N(Cc3cccc(C(=O)Nc4ccc(Cl)cn4)c3)[C@H](Cc3ccccc3)[C@H](O)[C@@H](O)[C@H]2Cc2ccccc2)c1 |  |  |  | 0.01 | 0.012 | 14.7 | 
6 | CNC(=O)c1cccc(CN2C(=O)N(Cc3cccc(C(=O)NC)c3)[C@H](Cc3ccccc3)[C@H](O)[C@@H](O)[C@H]2Cc2ccccc2)c1 (stereo in doubt; 6) |  |  |  | 0.06 | 0.066 |  | 80.5
7 | CCCCNC(=O)c1cccc(CN2C(=O)N(Cc3cccc(C(=O)NCCCC)c3)[C@H](Cc3ccccc3)[C@H](O)[C@@H](O)[C@H]2Cc2ccccc2)c1 |  |  |  | 0.424 | 0.424 | 255 | 
8 | CONC(=O)c1cccc(CN2C(=O)N(Cc3cccc(C(=O)NOC)c3)[C@H](Cc3ccccc3)[C@H](O)[C@@H](O)[C@H]2Cc2ccccc2)c1 |  |  |  | 0.08 | 0.045 | 214 | 
9 | O=C(NCC(F)(F)F)c1cccc(CN2C(=O)N(Cc3cccc(C(=O)NCC(F)(F)F)c3)[C@H](Cc3ccccc3)[C@H](O)[C@@H](O)[C@H]2Cc2ccccc2)c1 |  |  |  | 0.21 | 0.21 | 92.5 | 
10 | O=C(Nc1ncc(Cl)cc1Cl)c1cccc(CN2C(=O)N(Cc3cccc(C(=O)Nc4ncc(Cl)cc4Cl)c3)[C@H](Cc3ccccc3)[C@H](O)[C@@H](O)[C@H]2Cc2ccccc2)c1 |  |  |  | 0.24 | 0.245 | 43 | 
11 | N#CCNC(=O)c1cccc(CN2C(=O)N(Cc3cccc(C(=O)NCC#N)c3)[C@H](Cc3ccccc3)[C@H](O)[C@@H](O)[C@H]2Cc2ccccc2)c1 |  |  |  | 0.063 | 0.063 | 596 | 
12 | O=C(Nc1ccc(C(F)(F)F)cn1)c1cccc(CN2C(=O)N(Cc3cccc(C(=O)Nc4ccc(C(F)(F)F)cn4)c3)[C@H](Cc3ccccc3)[C@H](O)[C@@H](O)[C@H]2Cc2ccccc2)c1 |  |  |  | 0.09 | 0.085 | 63.4 | 
